According to ChEMBL document CHEMBL2157936, “Structure-activity relationships for side chain oxysterol agonists of the hedgehog signaling pathway” (ACS Med Chem Lett, 2012):
Calls of active or inactive are those of the source. The rule behind the calls is not given here.

Columns and labels:
[1] = Agonist activity at Hh receptor in mouse C3H10T1/2 cells assessed as fold increase in Gli1 expression at 5 uM by RT-PCR analysis relative to control; type: functional, C3H 10T1/2
[2] = Agonist activity at LXR in mouse C3H10T1/2 cells assessed as fold increase in ABCA1 expression at 5 uM by RT-PCR analysis relative to control; type: functional, C3H 10T1/2
[3] = Selectivity ratio of agonist activity at Hh receptor over agonist activity at LXR in mouse C3H10T1/2 cells; type: functional, C3H 10T1/2
[4] = (§1) Agonist activity at Hh receptor in mouse C3H10T1/2 cells assessed as increase in Gli1 expression by RT-PCR analysis; type: functional, cell-based; conditions: C3H 10T1/2
Method in brief: (§2)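 Dose-response in C3H10T1/2 and M2-10B4 cells. Read-out: mRNA of GLI1, PTCH (Hh) or ABCA1 (LXR), expressed relative to the DMSO control. EC50 values were derived from these curves.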

C3H 10T1/2 [5] = experiment: as §1; type: functional, cell-based; method in brief: as §2
[6] = (§3) Agonist activity at Hh receptor in mouse M210B4 cells assessed as increase in Gli1 expression by RT-PCR analysis; type: functional, cell-based; method in brief: as §2
M210B4 [7] = experiment: as §3; type: functional, cell-based; method in brief: as §2
[8] = (§4) Agonist activity at Hh receptor in mouse C3H10T1/2 cells assessed as increase in Ptch expression by RT-PCR analysis; type: functional, cell-based; conditions: C3H 10T1/2; method in brief: as §2
C3H 10T1/2 [9] = experiment: as §4; type: functional, cell-based; method in brief: as §2
[10] = (§5) Agonist activity at Hh receptor in mouse M210B4 cells assessed as increase in Ptch expression by RT-PCR analysis; type: functional, cell-based; method in brief: as §2
M210B4 [11] = experiment: as §5; type: functional, cell-based; method in brief: as §2
[12] = Agonist activity at LXR in mouse C3H10T1/2 cells assessed as increase in ABCA1 expression by RT-PCR analysis; type: functional, cell-based; conditions: C3H 10T1/2; method in brief: as §2
[13] = Agonist activity at LXR in mouse M210B4 cells assessed as increase in ABCA1 expression by RT-PCR analysis; type: functional, cell-based; method in brief: as §2
C3H 10T1/2 [14] = experiment: Selectivity ratio of EC50 for LXR to EC50 for Hh receptor in mouse C3H10T1/2 cells; type: cell-based
M210B4 [15] = experiment: Selectivity ratio of EC50 for LXR to EC50 for Hh receptor in mouse M210B4 cells; type: cell-based
M210B4 [16] = experiment: Agonist activity at Hh receptor in mouse M210B4 cells assessed as upregulation of Gli1 at 5 uM after 24 hrs by RT-PCR analysis relative to control; type: functional, cell-based
Method in brief: (§6)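 Read-out: GLI1 or PTCH mRNA in M2-10B4 cells. Cells were pretreated for 2 h with cyclopamine (5 μM), or left without it, then given OHC (5 μM). mRNA was measured after 24 h of incubation and expressed as fold induction over the DMSO control, set at 1. Data come from a representative experiment run in triplicate.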

M210B4 [17] = experiment: Agonist activity at Hh receptor in mouse M210B4 cells assessed as upregulation of Ptch at 5 uM after 24 hrs by RT-PCR analysis relative to control; type: functional, cell-based; method in brief: as §6
M210B4 [18] = experiment: Agonist activity at Hh receptor in mouse M210B4 cells assessed as upregulation of Gli1 at 5 uM after 24 hrs by RT-PCR analysis in presence of cyclopamine relative to control; type: functional, cell-based; method in brief: as §6
M210B4 [19] = experiment: Agonist activity at Hh receptor in mouse M210B4 cells assessed as upregulation of Ptch at 5 uM after 24 hrs by RT-PCR analysis in presence of cyclopamine relative to control; type: functional, cell-based; method in brief: as §6
M210B4 [20] = experiment: Induction of Hh receptor-mediated osteogenesis in mouse M210B4 cells assessed as fold increase in Osx expression at 5 uM after 24 hrs by RT-PCR analysis relative to control; type: cell-based
Method in brief: (§7)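 M2-10B4 cells received OHC (5 μM), or the 20(S)-/22(S)-OHC pair (5 μM each). Osterix and alkaline phosphatase mRNA were measured at time points of 24, 48 and 96 h. Expression is relative to the DMSO control. Data come from a representative experiment run in triplicate.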

M210B4 [21] = experiment: Induction of Hh receptor-mediated osteogenesis in mouse M210B4 cells assessed as fold increase in Osx expression at 5 uM after 48 hrs by RT-PCR analysis relative to control; type: cell-based; method in brief: as §7
M210B4 [22] = experiment: Induction of Hh receptor-mediated osteogenesis in mouse M210B4 cells assessed as fold increase in Osx expression at 5 uM up to 96 hrs by RT-PCR analysis relative to control; type: cell-based; method in brief: as §7
M210B4 [23] = experiment: Induction of Hh receptor-mediated osteoblast formation in mouse M210B4 cells assessed as increase in ALP expression at 5 uM after 24 hrs by RT-PCR analysis relative to control; type: cell-based; method in brief: as §7
M210B4 [24] = experiment: Induction of Hh receptor-mediated osteoblast formation in mouse M210B4 cells assessed as increase in ALP expression at 5 uM after 48 hrs by RT-PCR analysis relative to control; type: cell-based; method in brief: as §7
M210B4 [25] = experiment: Induction of Hh receptor-mediated osteoblast formation in mouse M210B4 cells assessed as increase in ALP expression at 5 uM up to 96 hrs by RT-PCR analysis relative to control; type: cell-based; method in brief: as §7
M210B4 [26] = experiment: Ratio of EC50 for Hh receptor in mouse M210B4 cells to EC50 for Hh receptor in mouse C3H10T1/2 cells; type: cell-based

For CC(C)C[C@H](O)C[C@@H](C)[C@H]1CC[C@H]2[C@@H]3CC=C4C[C@@H](O)CC[C@]4(C)[C@H]3CC[C@]12C, the “fold change (FC)” value [1] was 32.4, the “fold change (FC)” value [2] was 3.6 and the Selectivity ratio [3] was 9.
In the case of C[C@@H]([C@H]1CC[C@H]2[C@@H]3CC=C4C[C@@H](O)CC[C@]4(C)[C@H]3CC[C@]12C)[C@@H](O)CCC(C)(C)O, the “fold change (FC)” value [1] is reported as 9.9, the “fold change (FC)” value [2] is reported as 2.9 and the Selectivity ratio [3] is reported as 3.4.
With CC(C)(O)CCC[C@](C)(O)[C@H]1CC[C@H]2[C@@H]3CC=C4C[C@@H](O)CC[C@]4(C)[C@H]3CC[C@@]21C the “fold change (FC)” value [1] was 107.8, the “fold change (FC)” value [2] was 26.3 and the Selectivity ratio [3] was 4.1.
In the case of CC(C)(O)CC[C@](C)(O)[C@H]1CC[C@H]2[C@@H]3CC=C4C[C@@H](O)CC[C@]4(C)[C@H]3CC[C@@]21C, the “fold change (FC)” value [1] is reported as 18.1, the “fold change (FC)” value [2] is reported as 10.3 and the Selectivity ratio [3] is reported as 1.8.
In the case of CC(C)CCC[C@](C)(O)[C@H]1CC[C@H]2[C@@H]3CC=C4C[C@@H](O)CC[C@]4(C)[C@H]3CC[C@@]21C, the “fold change (FC)” value [1] is reported as 91.8, the “fold change (FC)” value [2] is reported as 13.4 and the Selectivity ratio [3] is reported as 6.8.
For C[C@H](C(O)CCC(C)(C)O)[C@H]1CC[C@H]2[C@@H]3CC=C4C[C@@H](O)CC[C@]4(C)[C@H]3CC[C@]12C (mixture of isomers), the “fold change (FC)” value [1] was 1 and the “fold change (FC)” value [2] was 0.9.
For CC(C)CCC[C@@H](C)[C@H]1CC[C@H]2[C@@H]3[C@@H](O)C=C4C[C@@H](O)CC[C@]4(C)[C@H]3CC[C@]12C, the “fold change (FC)” value [1] was 1.6, the “fold change (FC)” value [2] was 0.6 and the Selectivity ratio [3] was 2.6.
In the case of CC(C)CC[C@@H](O)[C@@H](C)[C@H]1CC[C@H]2[C@@H]3CC=C4C[C@@H](O)CC[C@]4(C)[C@H]3CC[C@]12C [22(R)-HYDROXYCHOLESTEROL], the “fold change (FC)” value [1] is reported as 4.7 and the “fold change (FC)” value [2] is reported as 24.1.
In the case of C[C@H](CCO)[C@H]1CC[C@H]2[C@@H]3CC=C4C[C@@H](O)CC[C@]4(C)[C@H]3CC[C@]12C, the “fold change (FC)” value [1] is reported as 4.1, the “fold change (FC)” value [2] is reported as 0.4 and the Selectivity ratio [3] is reported as 10.4.
For C[C@H](C(=O)CCC(C)(C)O)[C@H]1CC[C@H]2[C@@H]3CC=C4C[C@@H](O)CC[C@]4(C)[C@H]3CC[C@]12C, the “fold change (FC)” value [1] was 6 and the “fold change (FC)” value [2] was 21.7.
With C[C@H](CCCC(C)(C)O)[C@H]1CC[C@H]2[C@@H]3CC=C4C[C@@H](O)CC[C@]4(C)[C@H]3CC[C@]12C the “fold change (FC)” value [1] was 69.9, the “fold change (FC)” value [2] was 9.8 and the Selectivity ratio [3] was 7.1.
In the case of CC(C)CC[C@H](O)[C@@H](C)[C@H]1CC[C@H]2[C@@H]3CC=C4C[C@@H](O)CC[C@]4(C)[C@H]3CC[C@]12C, the “fold change (FC)” value [1] is reported as 52.5, the “fold change (FC)” value [2] is reported as 2.3 and the Selectivity ratio [3] is reported as 22.8.
In the case of CC(C)C[C@@H](O)C[C@@H](C)[C@H]1CC[C@H]2[C@@H]3CC=C4C[C@@H](O)CC[C@]4(C)[C@H]3CC[C@]12C, the “fold change (FC)” value [1] is reported as 87.1, the “fold change (FC)” value [2] is reported as 4.9 and the Selectivity ratio [3] is reported as 17.8. For the same molecule, the EC50 [4] was 540 nM, the Activity (C3H 10T1/2 [5]) was “Dose-dependent effect” and the EC50 [6] was 570 nM. For the same molecule, the Activity (M210B4 [7]) was “Dose-dependent effect”, the EC50 [8] was 650 nM and the Activity (C3H 10T1/2 [9]) was “Dose-dependent effect”. The EC50 [10] was 580 nM, the Activity (M210B4 [11]) was “Dose-dependent effect” and the EC50 [12] was 1530 nM. It also gave an EC50 [13] of 1540 nM, a Ratio EC50 (C3H 10T1/2 [14]) of 3 and a Ratio EC50 (M210B4 [15]) of 3. For the same molecule, the Activity (M210B4 [16]) was “Active”, the Activity (M210B4 [17]) was “Active” and the Activity (M210B4 [18]) was “inactive”. For the same molecule, the Activity (M210B4 [19]) was “inactive”, the fold change (FC) (M210B4 [20]) was 5 and the fold change (FC) (M210B4 [21]) was > 30. For the same molecule, the Activity (M210B4 [22]) was “Active”, the Activity (M210B4 [23]) was “Active” and the Activity (M210B4 [24]) was “Active”. The Activity (M210B4 [25]) was “Active” and the Ratio EC50 (M210B4 [26]) was 1.06.
